Experimental findings from ChEMBL document CHEMBL4145615, “Indolyl Azaspiroketal Mannich Bases Are Potent Antimycobacterial Agents with Selective Membrane Permeabilizing Effects and in Vivo Activity” (J Med Chem, 2018) are described below.

Values after ≈ are worked out from the molar mass of the structure shown. Active and inactive are the calls of the source. No cut-off for these calls is given here. Bounds are passed on as bounds.

Assay [1] has as its system Mycobacterium tuberculosis variant bovis BCG. Kind of assay: Antimycobacterial activity against Mycobacterium bovis BCG ATCC 35734 after 5 days by broth dilution method. Format: functional. As to conditions: ATCC 35734, 120 h. On the technique in general: Dilution methods test growth across graded concentrations, often in twofold steps.
For assay [2] the test system is unchanged. Nature of the assay: Bactericidal activity against Mycobacterium bovis BCG ATCC 35734 assessed as 1000 fold reduction in CFU after 5 days. Format: functional. As to conditions: ATCC 35734, 120 h, read-out: MBC99.9. The gist of the method:
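BCG ran 5 days at 37°C, 110 rpm; H37Rv ran 7 days at 37°C, 80 rpm. CFU counted on 7H10 agar. MBC99.9 is the 1000-fold CFU reduction versus inoculum at time zero. Average of 2 or more determinations.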

The test system is the same in assay [3]. Kind of assay: Antimycobacterial activity against Mycobacterium bovis BCG ATCC 35734 after 5 days in absence of glycerol by broth dilution method. The format is functional. Particulars: ATCC 35734, 120 h.
The test system is the same in assay [4]. Nature of the assay: Antimycobacterial activity against Mycobacterium bovis BCG ATCC 35734 after 5 days in presence of 10% FBS by broth dilution method. Format: functional. As to conditions: ATCC 35734, 120 h.
Assay [5] concerns Cell membrane. Kind of assay: Disruption of cell membrane potential in Mycobacterium bovis BCG ATCC 35734 at 4 times MIC90 after 4 hrs by DiOC2 dye-based fluorescence assay. As to conditions: Mycobacterium tuberculosis variant bovis BCG. Summed up: (§1)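 Controls were rifampicin 0.08 μM (negative) and CCCP 100 μM (positive). Membrane potential tracked by DiOC2 red/green fluorescence ratio over minutes–hours and days 1–5, versus drug-free cultures. 2–3 independent biological replicates.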

The subject of assay [6] is Cell membrane. Nature of the assay: Disruption of cell membrane potential in Mycobacterium bovis BCG ATCC 35734 at 4 times MIC90 after 3 days by DiOC2 dye-based fluorescence assay. As to conditions: Mycobacterium tuberculosis variant bovis BCG. The gist of the method: as §1
Assay [7] has as its system Mycobacterium tuberculosis variant bovis BCG. Kind of assay: Bactericidal activity against Mycobacterium bovis BCG ATCC 35734 at 4 times MIC90 measured up to 48 hrs by time kill assay relative to control. Format: functional. Summed up:
(§2)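 Samples taken at 6, 12, 24 and 48 h, diluted and plated on 7H10 agar for CFU. Three independent biological replicates.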

Assay [8] deals with Cell membrane. Nature of the assay: Disruption of cell membrane potential in Mycobacterium bovis BCG ATCC 35734 at 100 uM after 20 mins to 5 days by DiOC2 dye-based fluorescence assay. As to conditions: Mycobacterium tuberculosis variant bovis BCG. Summed up: as §1
The test system of assay [9] is Cell membrane. Kind of assay: Induction of cell membrane permeabilization in Mycobacterium bovis BCG ATCC 35734 at 4 times MIC90 after 12 hrs by SYTO9/propidium iodide staining-based fluorescence assay. As to conditions: Mycobacterium tuberculosis variant bovis BCG. Summed up:
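At each time point cells were washed into 0.9% NaCl at OD600 = 0.5 and stained with SYTO 9 and PI for 15 min at 37°C in the dark. Green (488/530 nm) and red (488/630 nm) fluorescence read. G/R ratio scaled between drug-free (0%) and 5% SDS (100%). Three biological replicates.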

Assay [10] deals with Cell membrane. Kind of assay: Disruption of cell membrane potential in Mycobacterium bovis BCG ATCC 35734 at 0.08 uM after 20 mins to 5 days by DiOC2 dye-based fluorescence assay. Particulars: Mycobacterium tuberculosis variant bovis BCG. The gist of the method:
as §1

Assay [11] has as its system Mycobacterium tuberculosis variant bovis BCG. Kind of assay: Bactericidal activity against Mycobacterium bovis BCG ATCC 35734 at 4 times MIC90 measured at 48 hrs by time kill assay relative to control. Format: functional, organism-based. The gist of the method:
as §2

The MIC50 is the lowest concentration that inhibits either 50% of growth or 50% of the strains tested, depending on the study. Usually MIC90 stands for an inhibitory concentration at the 90% level, which refers to growth in some studies and to a panel of isolates in others. A lower MIC90 goes with greater potency. On to `CCCCCCCCn1cc(CN2CCC3(CC2)OCCS3)c2ccc(OC)cc21`, for which the figures for the MIC50 in assay [1], in assay [3] and in assay [4] were 0.6 µM (≈ 0.258 µg/mL), 0.37 µM (≈ 0.159 µg/mL) and 0.32 µM, respectively. The same compound returned an MIC90 in [1] of 0.8 µM (≈ 0.345 µg/mL). Further, the MBC in [2] lay in the range of 0.8 to 1.6 µM (≈ 0.345 to 0.689 µg/mL).
On to `CCCCCCCCn1cc(CN2CCCCCC2)c2c(F)cccc21`, for which the result in assay [5] was inactive. In addition, in assay [6], the result was Active.
For `CCCCCCCCn1cc(CN2CCC3(CC2)OCCCO3)c2ccc(OC)cc21`, the figures for the MIC50 in [1], in assay [3] and in assay [4] were 0.3 µM (≈ 0.129 µg/mL), 0.35 µM (≈ 0.15 µg/mL) and 0.33 µM, respectively. This compound displayed an MIC90 in [1] of 0.8 µM (≈ 0.343 µg/mL). Further, the MBC in assay [2] was in the range of 0.8 to 1.6 µM (≈ 0.343 to 0.686 µg/mL). Moreover, the “fold change (FC)” value in [7] is above 100.
With `CCCCCCCCn1cc(CN2CCC3(CC2)SCCS3)c2ccc(OC)cc21`, the MIC50 is 0.5 µM (≈ 0.223 µg/mL) in [1], 0.27 µM (≈ 0.121 µg/mL) in assay [3] and 0.28 µM in assay [4]. For the same compound, the MIC90 in assay [1] stood at 0.8 µM (≈ 0.357 µg/mL). Moreover, the MBC in assay [2] is 0.8 to 1.6 µM (≈ 0.357 to 0.715 µg/mL).
As for `NNC(=O)c1ccncc1` [ISONIAZID], the “fold change (FC)” value in assay [7] is above 100.
For the compound `N#CC(C#N)=NNc1cccc(Cl)c1`, in [8], the result was Active.
Regarding `CCCCCCCCn1cc(CN2CCC3(CC2)OCCCS3)c2ccc(OC)cc21`, the MIC50 in assay [1] stood at 0.4 µM (≈ 0.178 µg/mL); in assay [3], 0.41 µM (≈ 0.182 µg/mL); in [4] it was 0.6 µM. This compound gave an MIC90 in [1] of 0.8 µM (≈ 0.356 µg/mL). The MBC in assay [2] lay in the range of 0.4 to 1.6 µM (≈ 0.178 to 0.711 µg/mL). For the same compound, the outcome in assay [9] was Active. In addition, in assay [7], the “fold change (FC)” value is above 100.
For the compound `CO[C@H]1/C=C/O[C@@]2(C)Oc3c(C)c(O)c4c(O)c(c(/C=N/N5CCN(C)CC5)c(O)c4c3C2=O)NC(=O)/C(C)=C\C=C\[C@H](C)[C@H](O)[C@@H](C)[C@@H](O)[C@@H](C)[C@H](OC(C)=O)[C@@H]1C`, the outcome in assay [10] was inactive.
`CCCCCCCCn1cc(CN2CCC3(CC2)OCCO3)c2ccc(OC)cc21`: the MIC50 in [1] stood at 2 µM (≈ 0.829 µg/mL); in [3] it was 1.6 µM (≈ 0.663 µg/mL); in assay [4] it was 1.1 µM. The MIC90 in assay [1] worked out at 4 µM (≈ 1.66 µg/mL). Further, the MBC in assay [2] lay within 3 to 6 µM (≈ 1.24 to 2.49 µg/mL). Further, the outcome in assay [11] was inactive.
In assay [1], `CCCCCCCCn1cc(CN2CCCCC2)c2ccc(OC)cc21` registered an MIC50 of 7 µM (≈ 2.5 µg/mL) and an MIC90 of 13 µM (≈ 4.64 µg/mL).
Taken in the same sequence, the figures for `CCCCCCCCn1cc(CN2CCC3(CC2)OCCCO3)c2ccc([N+](=O)[O-])cc21` were 0.3 µM (≈ 0.133 µg/mL) and 0.8 µM (≈ 0.355 µg/mL).
In assay [1], `CCCCCCCCn1ccc2ccc(OCCCN3CCC4(CC3)OC[C@H](C)O4)cc21` had an MIC50 of 11 µM (≈ 4.87 µg/mL) and an MIC90 of 25 µM (≈ 11.1 µg/mL).
With `CCCCCCCCn1cc(CN2CCC3(C2)CC3(F)F)c2ccc(OC)cc21` (stereo not given), in assay [1], the MIC50 was 13 µM (≈ 5.26 µg/mL) and the MIC90 worked out at 18 µM (≈ 7.28 µg/mL).
Taken in the same sequence, the figures for `CCCCCCCCn1cc(CN2CCC(S(N)(=O)=O)CC2)c2ccc(OC)cc21` were 8 µM (≈ 3.49 µg/mL) and 22 µM (≈ 9.58 µg/mL).
Taken in the same sequence, the figures for `COc1ccc2c(CN3CCC4(CC3)OCCO4)cn(CCCOCc3ccccc3)c2c1` were 16 µM (≈ 7.21 µg/mL) and 40 µM (≈ 18 µg/mL).
The like results for `CCCCCCCCn1ccc2ccc(OCCCN3CCCC3)cc21` were, in that order, 20 µM (≈ 7.13 µg/mL) and 42 µM (≈ 15 µg/mL).
Regarding `CCCCCCCCn1cc(CN2CCOC3(CCCO3)C2)c2ccc(OC)cc21` (stereo not given), in assay [1], the MIC50 is 15 µM (≈ 6.22 µg/mL) and the MIC90 was 46 µM (≈ 19.1 µg/mL).
The like results for `CCCCCCCCn1cc(CN2CCC3(CC2)CNC(=O)O3)c2ccc(OC)cc21` were, in that order, 22 µM (≈ 9.41 µg/mL) and 43 µM (≈ 18.4 µg/mL).
Turning to `CCCCCCCCn1cc(CN2CCC3(CC2)OC[C@H](C)O3)c2ccc(OC)cc21`, in assay [1], the MIC50 is 0.5 µM (≈ 0.214 µg/mL) and the MIC90 was found to be 0.9 µM (≈ 0.386 µg/mL).
Taken in the same sequence, the figures for `CCCCCCCCn1cc(CNCC2CCC3CC3C2)c2ccc(OC)cc21` (stereo not given) were 1.6 µM (≈ 0.635 µg/mL) and 2.3 µM (≈ 0.912 µg/mL).
On to `CCCCCCCCn1cc(CNC2Cc3ccccc3C2)c2ccc(OC)cc21`, for which the MIC50 in assay [1] was 4 µM (≈ 1.62 µg/mL).
Take `COc1ccc(OCCCn2cc(CN3CCC4(CC3)OCCO4)c3ccc(OC)cc32)cc1`: in [1], the MIC50 was 6 µM (≈ 2.8 µg/mL) and the MIC90 was found to be 13 µM (≈ 6.07 µg/mL).
For `CCCCCCCCn1cc(CN2CCC3(CC2)SCCCS3)c2ccc(OC)cc21`, the MIC50 in [1] is 0.4 µM (≈ 0.184 µg/mL); in assay [3], 0.43 µM (≈ 0.198 µg/mL); in assay [4], 0.48 µM. The MIC90 in [1] came to 0.8 µM (≈ 0.369 µg/mL). The MBC in assay [2] fell in the range of 0.8 to 1.6 µM (≈ 0.369 to 0.737 µg/mL).
As for `CCCCCCCCn1ccc2cccc(OCCCN3CCCCCC3)c21`, in assay [1], the MIC50 was 5 µM (≈ 1.92 µg/mL) and the MIC90 turned out to be 11 µM (≈ 4.23 µg/mL).
The like results for `COc1ccc2c(CN3CCCCC3)cn(CCCOc3ccc(C)c(C)c3)c2c1` were, in that order, 18 µM (≈ 7.32 µg/mL) and 25 µM (≈ 10.2 µg/mL).
The like results for `CCCCCCCCn1cc(CN2[C@H]3CCC[C@@H]2CCC3)c2ccc(OC)cc21` were, in that order, 3.8 µM (≈ 1.51 µg/mL) and 7.6 µM (≈ 3.01 µg/mL).
